Screening results deposited in PubChem by several laboratories.
RAM network inh = inhibitors of the yeast RAM network; S. cerevisiae dse1pr::URA3 reporter, 5-FOA growth OD615, 2 d; analog-sensitive cbk1-as2 kinase mutant strain; inhibition, % at 50 µM; 190,000 compounds, 1.8% hits;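 active = inhibition above a set limit, 3 SD over mean compound inhibition, cut at about 8.4% in these data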;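 note: 0% = DMSO-only wells with no growth and 100% = 10 µM 1-NA-PP1 full growth; inhibition rescues growth on 5-FOA so higher OD means more RAM inhibition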
BB579 growth dn = reduces growth of yeast BB579 in restrictive medium; S. cerevisiae BB579 growth, OD615, 48 h; inhibition, % at 10 µM; 140,000 compounds, 0.51% hits; AID 804;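 active = inhibition above a set limit, 3 SD over the mean compound inhibition, cut at about 44% in these data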
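Test system: Saccharomyces cerevisiae DeaD strain BB579, replicative lifespan model yeast | Buffer or medium: Restrictive CSMM-D medium | Doses: One dose, 10 µM compound with 0.25% DMSO | Incubation: 48 h exposure, 30 °C | Detection: Culture absorbance at 615 nm | Control set: Amphotericin B at 10 µg/mL as positive control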
Yeast life ext = yeast lifespan extension; S. cerevisiae growth with nicotinamide, OD615; deaD strain in restrictive glucose medium; 130,000 compounds, 0.68% hits; inhibition of the nicotinamide effect, % at 10 µM;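 active = inhibition above a set limit, placed 3 SD over the median of all compounds, cut at about 26% in these data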;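 note: 0% = nicotinamide-treated wells and 100% = cells grown without nicotinamide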
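Assay system: engineered S. cerevisiae DeaD replicative-lifespan strain, galactose-grown log-phase cells; Buffer or medium: CSMM-D glucose medium, restrictive; Probe or stimulus: nicotinamide 1.5 mM; Compound: single dose 10 µM compound, 0.25% DMSO; Schedule: 4 h preincubation then 48 h treatment at 30 °C; Technique: OD615 measurement.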
Phagocyt inh = blocks phagocytosis by macrophages. J774A.1 macrophage IgG-bead phagocytosis, imaging. inhibition, % at 5 µM. 110,000 compounds, 0.07% hits. AID 1029;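 active = inhibition above the mean of the plate negative controls plus 5 SD, cut at about 13% in these data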;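 note: phagocytic index as fraction of beads internalized from green versus red external bead signal; plate controls were DMSO negative control for no effect and cytochalasin-D positive control for full effect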
An asterisk follows results filed as active; / = no result given; [ ] = another dose, or the depositor's remark. Most compounds without a hit are left out; they make up all but 2.7% or so of the library.

SMILES | RAM network inh | BB579 growth dn | Yeast life ext | Phagocyt inh
COc1ccc(N)c2c1C(=O)c1ccccc1C2=O | -0.1 | 70.6* | -8.9 | -7.5
Cn1c(Cl)c(/C=N/OC(=O)c2ccccc2Cl)c2ccccc21 | 3.9 | -59.0 | -15.8 | 2.2
CC(=O)NCC(=O)OCC(=O)c1ccc(Br)cc1 | 1.3 | -4.0 | 2.4 | -6.8
Cc1cc(N=Nc2ccccc2)c(NCC(O)C(O)C(O)CO)cc1C (configuration not stated) | 10.1* | / | / | /
CCOC(=O)c1sc(=S)sc1SCc1cccc(C(F)(F)F)c1 | 8.9* | -50.8 | 0.3 | 3.1
Nc1ccc(NC(=O)c2ccco2)c(Cl)c1 | 0.9 | / | / | /
CC(C)CCN(C(=O)COc1ccc(C#N)cc1)c1c(N)n(Cc2ccccc2)c(=O)[nH]c1=O | 5.9 | / | / | /
Cc1[nH]oc(=O)c1N=Nc1c(Cl)cccc1Cl | -1.3 | 1.8 | 36.8* | 6.5
O=C(CCSc1nnc(-c2ccncc2)o1)Nc1ccc(Cl)cc1 | 0.6 | 85.6* | -11.7 | -2.7
COc1cccc(-c2nc3sc4c(c3c(=O)[nH]2)CCCCC4)c1 | 0.4 | -12.4 | -3.1 | -2.6
CCN(CC)S(=O)(=O)c1cc(C(=O)OCC(=O)Nc2cccc(S(=O)(=O)N(C)C)c2)ccc1F | 9.2* | / | / | /
Cc1cccc(C(=O)Oc2csc(=S)n2C(=O)c2cccc(C)c2)c1 | -0.6 | 44.4* | / | /
CCOC(=O)c1c(C)nc2sc(C(=O)Nc3ccc(OC)cc3)c(N)c2c1-c1ccc(OC)cc1 | 8.7* | -49.5 | -10.9 | 2.3
CC(OC(=O)C1CC1)C(=O)Nc1cc(C(F)(F)F)ccc1Cl (configuration not stated) | 1.4 | / | / | /
COc1cc(Nc2ccc(C(=O)O)cc2[N+](=O)[O-])cc(OC)c1 | 10.3* | -72.5 | 7.3 | 0.3
Cc1ccc(C(=O)NC(=S)Nc2cccc(NC(=O)c3ccccc3)c2)cc1[N+](=O)[O-] | 10.1* | -8.6 | -3.1 | -2.5
CC(C)(C)[C@@H]1C=C(C(=O)NCc2ccccc2)O[C@H](OCc2ccc(CO)cc2)C1 | 3.7 | / | / | /
CCC(=O)Oc1c(S(=O)(=O)c2ccc(C)cc2)c(C)nn1C(C)(C)C | 1.5 | -28.6 | 0.5 | -2.3
COc1ccc2c(c1OC)C(=O)OC2C1c2c(cc3c(c2OC)OCO3)CCN1C (configuration not stated) | 2.2 | -45.6 | 4.9 | 0.3
CC(=O)Nc1ccc(NC(=O)CSc2nnc3c4ccccc4n(C)c3n2)cc1 | 8.5* | / | / | /
CC1CC(C)CN(C(=O)c2cccc(S(=O)(=O)Nc3cc(C(F)(F)F)ccc3Cl)c2)C1 (configuration not stated) | 4.9 | -21.9 | 32.0* | -4.7
Cc1cc2nc(C)c3c(n2n1)CCC3 | -0.8 | / | / | /
CSc1ccccc1NC(=O)c1ccccc1N(Cc1ccccc1)S(C)(=O)=O | 1.3 | -24.4 | 4.6 | -2.3
O=S1(=O)C=CC(Sc2nc3ccccc3[nH]2)C1 (configuration not stated) | -0.5 | -48.9 | 0.7 | 0.3
COc1ccc(OC)c(-c2csc(N(Cc3ccco3)C(=O)c3cccs3)n2)c1 | 9.1* | -16.0 | -9.0 | 3.4
SMILES | RAM network inh | BB579 growth dn | Yeast life ext | Phagocyt inh
O=C1OCC2=C1C(c1ccc(F)cc1)CC(=O)N2c1ccccc1 (configuration not stated) | -0.4 | / | / | /
COCCCN1C(=O)C(O)=C(C(=O)c2ccco2)C1c1ccc(Br)cc1 (configuration not stated) | 9.1* | -39.0 | -24.1 | -0.6
Cc1cc(C(=O)COc2ccc(-c3nnco3)cc2)c(C)n1Cc1ccccc1 | 0.0 | -77.8 | -7.4 | /
COc1ccccc1-c1nnc(SC(C)C(=O)O)n1-c1ccccc1 (configuration not stated) | 1.8 | / | / | /
Cc1ccc(OCC(=O)Nc2ccc(S(=O)(=O)Nc3onc(C)c3C)cc2)cc1 | 10.4* | -49.0 | -8.3 | /
COC(=O)C1=C(C)N(Cc2ccco2)C(=O)/C1=C\c1ccc(N(C)C)cc1 | 5.5 | -24.6 | 7.2 | -0.3
Cc1ccc(NC2SC(=O)N(CC(=O)O)C2=O)cc1 (configuration not stated) | -0.7 | -79.4 | 5.9 | /
CCNc1nc(OC)nc(SCC(=O)Nc2ccccc2)n1 | 2.5 | / | / | /
COc1ccc(-c2csc(NC(=S)NC(=O)/C=C/c3ccco3)n2)cc1OC | 9.7* | -18.3 | 4.0 | 1.4
CCN(CC)S(=O)(=O)c1cc(NC(=O)COC(=O)CCC(=O)c2ccc(F)cc2)ccc1C | 9.5* | -37.1 | 1.3 | -1.4
CCOC(=O)Cc1c(Sc2ccccc2)c2cc(C)ccc2n1C | 2.1 | 0.4 | 1.6 | -6.4
Cc1[nH]oc(=O)c1N=Nc1ccccc1 | -0.8 | 22.1 | 32.2* | -4.7
